TAAR1 agonist = human TAAR1 agonists, primary screen, Fluo-8 calcium fluorescence, CHO RD-HGA16 cells; Trace amine-associated receptor 1 (Homo sapiens), Q96RJ0; vehicle wells 0%, saturating PEA agonist 100%; activation, % at 3 µM; 360,000 compounds, 0.99% hits;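 active means activation above the mean activation of all test compounds in the run plus 3 SD, cut at about 38% in these data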
Target sequence (Q96RJ0 whole entry, looked up): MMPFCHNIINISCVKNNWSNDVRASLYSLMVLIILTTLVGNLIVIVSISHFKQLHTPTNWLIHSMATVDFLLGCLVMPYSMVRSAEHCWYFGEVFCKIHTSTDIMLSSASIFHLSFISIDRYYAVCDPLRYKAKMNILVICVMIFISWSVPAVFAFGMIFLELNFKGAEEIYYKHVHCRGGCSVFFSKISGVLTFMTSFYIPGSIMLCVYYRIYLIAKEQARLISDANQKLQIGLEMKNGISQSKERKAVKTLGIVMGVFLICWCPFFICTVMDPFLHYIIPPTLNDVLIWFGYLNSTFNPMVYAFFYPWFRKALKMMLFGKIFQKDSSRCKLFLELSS
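Assay system: CHO-derived RD-HGA16 cells with stable Gα16 and human TAAR1; timing: 17-24 h seeding, 75 min 37 °C dye, 30 min RT; read-out: % activation from peak over basal fluorescence ratio, DMSO-to-PEA scaled; measured by: kinetic Fluo-8 calcium fluorescence; benchmarks: low control DMSO, high control PEA (EC100); doses: 3 µM single concentration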
TAAR1 antagonist = human TAAR1 antagonists, primary screen, Fluo-8 calcium fluorescence, CHO RD-HGA16 cells; Trace amine-associated receptor 1 (Homo sapiens), Q96RJ0; antagonist; inhibition, % at 3 µM; 360,000 compounds, 1.5% hits; AID 624466, 2012;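 active means inhibition above a per-plate cutoff, the mean inhibition of test compounds on that plate plus 3 SD, cut at about 49% in these data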
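Material: RD-HGA16 CHO cells with stable hTAAR1 and Gα16; Dosing: single nominal final test compound concentration of 3 µM; Schedule: seeding 17-24 h prior, 75-min 37 °C, 30-min RT dye loading; Detection: kinetic Fluo-8 calcium fluorescence measurement; Measure: % inhibition from peak post-agonist over basal fluorescence ratio; Benchmarks: vehicle and agonist controls.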
OX1R antag-1 = antagonists of human orexin 1 receptor (OX1R); Orexin/Hypocretin receptor type 1 (Homo sapiens), O43613; OX1R-expressing cells, FRET antagonist read-out; inhibition, % at 6.6 µM; 330,000 compounds, 1.8% hits; in the data active means inhibition mostly above about 38%, no sharp cut-off; inactive means mostly below about 40%
CHO parental Ca = ATP-evoked calcium signal inhibitors, parental CHO, primary screen, counter-screen for OX1R antagonist project, cell-based, fluorescence, Fluo-8 calcium dye; inhibition, % at 5.6 µM; 330,000 compounds, 0.63% hits; parental CHO-K1, ATP-induced calcium, Fluo-8 fluorescence;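 active means inhibition above that plate's mean sample inhibition plus 3 SD, cut at about 26% in these data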
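Assay system: untransfected parental CHO cell line. Also added: ATP agonist challenge. Dosing: one dose, 5.6 µM nominal. Measured by: Fluo-8 fluorescence. Read-out: % inhibition. Benchmarks: ATP wells versus no-ATP DMSO wells. Repeats: no replicates.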
GPR7 antag = GPR7 receptor antagonists, primary screen, cell-based, fluorescence, single concentration; Neuropeptides B/W receptor type 1 (Homo sapiens), P48145; AID 1861, 2009; 290,000 compounds, 1.1% hits; GPR7-expressing cells, fluorescence antagonist assay; inhibition, % at 4.4 µM; in the data active means inhibition above about 16%, passing the limit was not always enough;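 further: cells stimulated with the agonist NPW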
Target sequence (P48145 whole entry, looked up): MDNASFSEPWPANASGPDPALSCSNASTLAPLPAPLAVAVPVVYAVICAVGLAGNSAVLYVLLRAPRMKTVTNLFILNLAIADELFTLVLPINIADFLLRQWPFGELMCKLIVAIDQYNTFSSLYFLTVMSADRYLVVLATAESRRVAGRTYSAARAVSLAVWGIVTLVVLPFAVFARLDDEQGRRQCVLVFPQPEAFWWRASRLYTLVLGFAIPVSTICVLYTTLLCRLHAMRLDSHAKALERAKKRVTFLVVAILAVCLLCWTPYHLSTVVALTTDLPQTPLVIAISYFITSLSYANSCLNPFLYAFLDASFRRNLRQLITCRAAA
OX1R antag-2 = OX1R (HCRTR1) antagonists, primary screen, fluorescence, CHO/OX1R cells, Fluo-8 calcium, orexin A; Orexin/Hypocretin receptor type 1 (Homo sapiens), O43613; Fluo-8 calcium fluorescence; inhibition, % at 5 µM; 330,000 compounds, 0.43% hits; AID 434989, 2010;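 active means inhibition above its plate's threshold, mean inhibition of all tested compounds on the plate plus 3 SD, cut at about 37% in these data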
TAAR1 ag confirm = human TAAR1 agonists, retest of hits, confirmation, Fluo-8 calcium fluorescence, CHO RD-HGA16 cells; 2,400 compounds, 82% hits; scaled: DMSO 0%, maximal phenethylamine 100%; activation, % at 3 µM; shares compounds with TAAR1 agonist; AID 651783, 2012;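 active means activation above a cutoff set at the run's mean compound activation plus 3 SD, cut at about 39% in these data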
Ga16 nonsel ag = nonselective calcium mobilization agonists, CHO-Ga16 cells, counter-screen for hTAAR1 agonist project, cell-based, fluorescence, CHO-Ga16 parental line; Fluo-8 calcium fluorescence; normalized to maximal ATP response, DMSO zero; activation, % at 3 µM; shares compounds with TAAR1 agonist; AID 651787, 2012; 2,400 compounds, 50% hits;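 active means activation above the run cutoff, the mean activation over all tested wells plus 3 SD, cut at about 12% in these data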
TAAR1 desensitize = TAAR1 desensitization by agonist hits, confirmation, counter-screen for TAAR1 agonist project, cell-based, fluorescence, tachyphylaxis; CHO RD-HGA16 hTAAR1, Fluo-8 calcium, beta-PEA response inhibition; 2,400 compounds, 46% hits; inhibition, % at 3 µM; shares compounds with TAAR1 agonist;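 active means inhibition above the run cutoff, the mean inhibition of all test compounds plus 3 SD, cut at about 49% in these data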;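 further: beta-PEA stimulus applied at its EC80; loss of beta-PEA calcium signal after compound pretreatment read as receptor desensitization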
Ga16 antag count = inhibition of ATP-evoked calcium response in CHO-Ga16 cells, counter-screen for TAAR1 agonist project, cell-based, fluorescence; shares compounds with TAAR1 agonist; CHO-Ga16 ATP-induced calcium, Fluo-8 fluorescence; inhibition, % at 3 µM; 2,400 compounds, 39% hits; AID 651952, 2012;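 active means inhibition above the plate's mean compound inhibition plus 3 SD, computed per plate, cut at about 22% in these data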
Hits are given with their value; i = inactive; nt = not tested or not shown. An excerpt weighted towards active compounds, which were near 4.6% of everything screened.

SMILES	TAAR1 agonist	TAAR1 antagonist	OX1R antag-1	CHO parental Ca	GPR7 antag	OX1R antag-2	TAAR1 ag confirm	Ga16 nonsel ag	TAAR1 desensitize	Ga16 antag count
O=C1C[C@@H]2c3c(cccc3CN1Cc1ccc(F)cc1)C[C@@H](O)[C@H]2O	i	i	i	i	nt	i	nt	nt	nt	nt
CC1CN(C(NC(=O)C(C)(C)C)C(Cl)(Cl)Cl)CC(C)O1 (stereo not drawn)	65	i	i	i	i	i	85	i	i	i
CC(NCCCSc1ccccc1)C(O)c1ccc(O)cc1 (stereo not drawn)	i	i	nt	nt	nt	nt	nt	nt	nt	nt
CCOC(=O)C1(C)CCN1C(=O)c1ccccc1Br (stereo not drawn)	i	i	nt	nt	nt	nt	nt	nt	nt	nt
O=C(N/N=C/c1ccncc1)c1ccc(COc2cccc3cccnc23)cc1	i	i	i	i	i	i	nt	nt	nt	nt
O=C(COC(=O)c1ccc([N+](=O)[O-])o1)c1ccccc1	i	i	i	i	i	i	nt	nt	nt	nt
COCc1cc(N2CCNC[C@H]2C)ccc1N1CCS(=O)(=O)CC1	i	i	nt	nt	nt	nt	nt	nt	nt	nt
COc1ccc(CNC(=O)C2CC(c3cccc([N+](=O)[O-])c3)=NO2)cc1 (stereo not drawn)	i	i	i	i	i	i	nt	nt	nt	nt
O=C(c1ccco1)N1CCN(Cc2csc(-c3ccccc3Cl)n2)CC1	i	i	i	i	i	i	nt	nt	nt	nt
COc1cccc(CNC(=O)[C@H]2CCCN2C(=O)[C@H]2CCCN2C(=O)c2ccc(F)c(C(F)(F)F)c2)c1	i	i	nt	nt	nt	nt	nt	nt	nt	nt
O=C(COC(=O)Cc1c[nH]c2ccccc12)Nc1cc(S(=O)(=O)N2CCOCC2)ccc1Cl	i	i	i	i	nt	i	nt	nt	nt	nt
COc1ccc(C(=O)NNC(=S)NC(=O)c2cccc([N+](=O)[O-])c2)cc1	66	i	i	i	nt	i	88	64	i	26
CN(CC(=O)Nc1ccccc1Cl)C(=O)CCNC(=O)Nc1ccccc1	nt	nt	i	i	nt	i	nt	i	nt	i
CCCCc1c(Cc2cccc(F)c2)ncn1CCc1ccccc1OC	48.3	i	nt	nt	nt	nt	48.1	i	50.3	32.8
O=C(CSc1nc(=O)n2cc(Cl)ccc2n1)NCCc1ccccc1	50	i	i	i	nt	i	68	i	i	i
Cc1ccccc1CN1[C@@H](C)[C@H](c2ccccc2)Oc2cccc(N3CCCC3)c2S1(=O)=O	i	i	nt	nt	nt	nt	nt	nt	nt	nt
O=C(CN1C(=O)c2ccc([N+](=O)[O-])cc2C1=O)Nc1nccs1	i	i	i	i	i	i	nt	nt	nt	nt
CN1OC[C@@H]2CN(C(=S)NCCc3ccccc3)[C@H](c3ccc(-n4ccnc4)cc3)C[C@@H]21	47.2	i	nt	nt	nt	nt	48.9	i	i	i
CN1C(=S)N(c2cccnc2)C(=O)/C1=C\c1ccc(N(C)C)cc1	74	i	nt	nt	i	nt	i	39	i	50
CC1CN(C(NC(=O)c2ccccc2)C(Cl)(Cl)Cl)CC(C)O1 (stereo not drawn)	46	i	nt	nt	i	nt	70	i	i	i
O=[N+]([O-])c1cccc(-c2nnc(-c3ccccc3)o2)c1	i	i	i	i	i	i	nt	nt	nt	nt
CCN(CC(=O)Nc1c(F)cccc1F)C(=O)c1ccc(N2CCCCC2)c([N+](=O)[O-])c1	i	i	i	i	i	i	nt	nt	nt	nt
COC(=O)c1ccc(NC(=O)Nc2ccc(F)cc2F)cc1	i	i	i	i	i	i	nt	nt	nt	nt
Cc1cc(=O)oc2c3c(cc(OCC(=O)NCCN4CCOCC4)c12)OC(C)(C)CC3	i	i	i	i	i	i	nt	nt	nt	nt
COc1ccccc1CCN1C(=S)NC(C)(C)CC1(C)O (stereo not drawn)	51	i	i	i	i	i	74	i	i	i
SMILES	TAAR1 agonist	TAAR1 antagonist	OX1R antag-1	CHO parental Ca	GPR7 antag	OX1R antag-2	TAAR1 ag confirm	Ga16 nonsel ag	TAAR1 desensitize	Ga16 antag count
CN1\C(=C/C=C/C=C/C=[N+](C)C)C(C)(C)c2ccccc21	714.7	109.4	nt	nt	i	nt	80.8	109.5	69.1	75.0
CC1(C(=O)NS(=O)(=O)c2ccccc2Cl)CCN1C(=O)CCC1CCCC1 (stereo not drawn)	i	i	nt	nt	nt	nt	nt	nt	nt	nt
COc1cc(C(=O)NC(=S)NNC(=O)[C@H]2C[C@@H]2c2ccccc2)cc(OC)c1OC	74	i	i	i	i	i	i	43	i	i
C=CCN1[C@@H](C)[C@H](c2ccccc2)Oc2cccc(NCCc3ccccc3)c2S1(=O)=O	97	i	nt	nt	nt	nt	72	i	i	i
Nc1cc(OC(=O)c2c(F)cccc2Cl)nn1S(=O)(=O)c1ccccc1	54	i	i	i	i	i	51	22	i	i
O=Cc1[nH]c2ccccc2c1N(C(=O)CCl)c1ccc([N+](=O)[O-])cc1	56	52	i	i	i	i	70	44	73	53
COc1ccc(NC(=O)c2cc(C3CCCCN3C(=O)c3cc(C(C)(C)C)nn3C)on2)c(C)c1 (stereo not drawn)	i	i	nt	nt	nt	nt	nt	nt	nt	nt
Cc1ccc2ccccc2[n+]1CCCS(=O)(=O)[O-]	i	i	i	i	i	i	nt	nt	nt	nt
Cc1cc(=O)oc2cc(O)cc(OCc3ccccc3)c12	i	i	nt	nt	nt	nt	nt	nt	nt	nt
Cc1ccc(NN2C(=O)C=C(c3ccccc3)C2=O)cc1	52.0	i	nt	nt	i	nt	i	19.7	i	44.2
Cc1c(C(=O)N2CCc3ccccc3C2)oc2ccc(S(=O)(=O)N3CC(C)CC(C)C3)cc12 (stereo not drawn)	nt	nt	i	i	i	i	nt	i	nt	i
OCCCNCc1ccc(N(c2ccccc2)c2ccccc2)cc1	45.4	i	i	i	i	i	72.8	24.7	i	i
N#Cc1nc(-c2ccc(Cl)cc2)oc1NCCc1ccccn1	45	i	i	i	i	i	i	i	i	i
CN1C(=O)c2cccc3c(Br)ccc(c23)C1=O	i	i	i	i	nt	i	nt	nt	nt	nt
